Series [1] addresses Sigma non-opioid intracellular receptor 1 (Homo sapiens, UniProt Q99720). The series can be described thus: Displacement of [3H]-(+)-pentazocine from recombinant human sigma1 receptor expressed in HEK293 cell membranes after 120 mins by microbeta scintillation counting method. In general terms: In a radioligand displacement assay an active substance lowers the binding of a labelled ligand.

The species entered for a further series is Cavia porcellus. The series can be described thus: Displacement of [3H]-DTG from sigma2 receptor in guinea pig brain membranes at 1 uM after 120 mins in presence of sigma1 […] (+)-SKF10047 by microbeta scintillation counting method relative to control. The series is classed as cell membranes. To be noted: Membrane. Summed up:
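σ2R binding in guinea pig brain membranes with [³H]-di-o-tolylguanidine as radioligand. Compound tested at 1 μM as % inhibition. Mean of two determinations.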

Series [2] is described as follows: Stability of the compound assessed as drug degradation at pH 7.4. The series is classed as physicochemical. To be noted: buffer. In short, it runs like this: (§1)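 Chemical stability measured by LC/MS. A 10 mM DMSO stock of compound was diluted into phosphate buffer pH 7.4 or 0.01 M HCl pH 2.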
A short description of series [3]: Stability of the compound assessed as drug degradation at pH 2. The following applies: buffer. The series is classed as physicochemical. Summed up:
as §1

Sequence of Sigma non-opioid intracellular receptor 1 (Q99720 whole entry): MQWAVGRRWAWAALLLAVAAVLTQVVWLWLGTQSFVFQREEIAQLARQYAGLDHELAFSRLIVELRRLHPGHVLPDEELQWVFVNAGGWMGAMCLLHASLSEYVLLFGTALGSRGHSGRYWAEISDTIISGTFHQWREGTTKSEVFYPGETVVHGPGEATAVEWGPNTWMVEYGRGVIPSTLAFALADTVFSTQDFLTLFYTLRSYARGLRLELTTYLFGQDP

Broadly, the Ki is the equilibrium dissociation constant of an inhibitor or competing ligand from its target. Take `COc1ncccc1-c1ncnc2c1cnn2CCN1CCCCC1`: the inhibition constant (Ki) in series [1] stood at 112 nM.

What is called inhibition is the change of the read-out against control, counted positive when it falls. Take `CCOc1ccccc1-c1ncnc2c1cnn2CCN1CCCCC1`: the Ki in series [1] came to 300 nM. In addition, the inhibition in the series listed under Cavia porcellus is 81%.

For the compound `c1csc(-c2ncnc3c2cnn3CCN2CCCCC2)n1`, the Ki in series [1] turned out to be 1830 nM.

As to `Cn1cc(-c2ncnc3c2cnn3CCN2CCCCC2)cn1`, the Ki in series [1] came out at 9460 nM.

With `Clc1ccc(-c2ncnc3c2cnn3CCN2CCCCC2)s1`, the Ki in series [1] was found to be 35 nM. Also, the Stability entry in series [2] and in series [3] was “Stable” in each case.

On to `CC1(C)CCN(c2ncnc3c2cnn3CCN2CCCCC2)C1`, for which the Ki in series [1] was determined as 165 nM. For the same compound, the inhibition in the series listed under Cavia porcellus turned out to be 58%.

With `c1nc(-c2cnsc2)c2cnn(CCN3CCCCC3)c2n1`, the Ki in series [1] came out at 475 nM. Also, the inhibition in the series listed under Cavia porcellus stood at 40%.

As for `c1cn(-c2ncnc3c2cnn3CCN2CCCCC2)cn1`, in series [1], the Ki stood at 13800 nM.

In the case of `c1ccc(C2CCN(c3ncnc4c3cnn4CCN3CCCCC3)C2)cc1` (stereo unspecified), the Ki in series [1] turned out to be 294 nM. In addition, the inhibition in the series listed under Cavia porcellus amounted to 71%.

With `Clc1ccc(-c2ncnc3c2cnn3CCN2CCCCC2)cc1`, in series [1], the Ki was found to be 43 nM. In addition, the Stability entry in series [2] and in series [3] was “Stable” throughout. For the same compound, the inhibition in the series listed under Cavia porcellus was determined as 74%.

Take `Clc1ccccc1-c1ncnc2c1cnn2CCN1CCCCC1`: the Ki in series [1] amounted to 76 nM. For the same compound, the Stability result in series [2] and in series [3] was “Stable” in each case. Moreover, the inhibition in the series listed under Cavia porcellus worked out at 92%.

With `COc1ccc(-c2ncnc3c2cnn3CCN2CCCCC2)cc1`, the Ki in series [1] is 531 nM. Also, the inhibition in the series listed under Cavia porcellus came out at 58%.

Consider `Cc1cncc(-c2ncnc3c2cnn3CCN2CCCCC2)c1`, for which the Ki in series [1] came out at 447 nM.

`c1nc(N2CCCCC2)c2cnn(CCN3CCCCC3)c2n1`: the Ki in series [1] is 200 nM. The inhibition in the series listed under Cavia porcellus came to 67%.

Take `Cn1cccc1-c1ncnc2c1cnn2CCN1CCCCC1`: the Ki in series [1] was found to be 31 nM. In addition, the Stability entry in series [2] and in series [3] was “Stable” throughout.

In the case of `Cc1ccc(C)c(-c2ncnc3c2cnn3CCN2CCCCC2)c1`, the Ki in series [1] came out at 63 nM. For the same compound, the Stability result in series [2] and in series [3] was “Stable” each time. Also, the inhibition in the series listed under Cavia porcellus was found to be 89%.

As to `c1cc(-c2ncnc3c2cnn3CCN2CCCCC2)ccn1`, in series [1], the Ki amounted to 1720 nM.

`Fc1ccc(-c2ncnc3c2cnn3CCN2CCCCC2)c(F)c1`: the Ki in series [1] was determined as 93 nM. In addition, the Stability entry in series [2] and in series [3] was “Stable” in each case. Besides, the inhibition in the series filed under Cavia porcellus was found to be 83%.

Take `Cc1cc(F)ccc1-c1ncnc2c1cnn2CCN1CCCCC1`: the Ki in series [1] turned out to be 48 nM. The Stability result in series [2] and in series [3] was “Stable” throughout. The inhibition in the series listed under Cavia porcellus came to 86%.

For `Cn1cnc(-c2ncnc3c2cnn3CCN2CCCCC2)c1`, the Ki in series [1] came out at 11800 nM.

On to `c1ccc(-c2ncnc3c2cnn3CCN2CCCCC2)nc1`, for which the Ki in series [1] came out at 634 nM.

Consider `c1coc(-c2ncnc3c2cnn3CCN2CCCCC2)n1`, for which the Ki in series [1] amounted to 23800 nM.

Take `Fc1ccc(-c2ncnc3c2cnn3CCN2CCCCC2)cc1`: the Ki in series [1] stood at 95 nM. The Stability entry in series [2] and in series [3] was “Stable” each time. Also, the inhibition in the series listed under Cavia porcellus amounted to 75%.

For the compound `CNC1CCN(c2ncnc3c2cnn3CCN2CCCCC2)C1` (stereo unspecified), in series [1], the Ki was 25800 nM.

On to `Fc1ccc(-c2ncnc3c2cnn3CCN2CCCCC2)cc1C(F)(F)F`, for which the Ki in series [1] worked out at 57 nM. In addition, the Stability result in series [2] and in series [3] was “Stable” throughout. In addition, the inhibition in the series filed under Cavia porcellus was 87%.

In the case of `Cc1ccc(Cl)c(-c2ncnc3c2cnn3CCN2CCCCC2)c1`, the Ki in series [1] came to 31 nM. In addition, the Stability result in series [2] and in series [3] was “Stable” in each case. In addition, the inhibition in the series listed under Cavia porcellus was determined as 95%.

Regarding `CC(C)n1cc(-c2ncnc3c2cnn3CCN2CCCCC2)cn1`, the Ki in series [1] was found to be 2910 nM.

With `Cc1ccncc1-c1ncnc2c1cnn2CCN1CCCCC1`, in series [1], the Ki came out at 707 nM.

Consider `Fc1cc(Cl)ccc1-c1ncnc2c1cnn2CCN1CCCCC1`, for which the Ki in series [1] amounted to 112 nM. Moreover, the inhibition in the series filed under Cavia porcellus amounted to 73%.

Regarding `FC1(F)CCN(c2ncnc3c2cnn3CCN2CCCCC2)CC1`, the Ki in series [1] worked out at 108 nM. The inhibition in the series listed under Cavia porcellus came to 67%.

Regarding `N#Cc1ccc(-c2ncnc3c2cnn3CCN2CCCCC2)cc1`, the Ki in series [1] stood at 558 nM. Besides, the inhibition in the series listed under Cavia porcellus turned out to be 47%.

In the case of `O=C1CCCN1c1ncnc2c1cnn2CCN1CCCCC1`, in series [1], the Ki came to 6190 nM.

For the compound `FC(F)(F)c1ccccc1-c1ncnc2c1cnn2CCN1CCCCC1`, the Ki in series [1] was 125 nM. Besides, in the series listed under Cavia porcellus, the inhibition turned out to be 86%.

Turning to `Cc1cccc(-c2ncnc3c2cnn3CCN2CCCCC2)n1`, in series [1], the Ki was determined as 709 nM.

`c1ccc2c(c1)ncn2-c1ncnc2c1cnn2CCN1CCCCC1`: the inhibition constant Ki in series [1] was determined as 112 nM. Moreover, in the series filed under Cavia porcellus, the inhibition is 66%.

As to `COc1ccc(-c2ncnc3c2cnn3CCN2CCCCC2)cn1`, the Ki in series [1] was 38300 nM.

On to `c1ccc2c(-c3ncnc4c3cnn4CCN3CCCCC3)cncc2c1`, for which, in series [1], the Ki was 666 nM.

Take `CC(C)(C)C(=O)Nc1ncnc2c1cnn2CCN1CCCCC1`: the Stability entry in series [2] and in series [3] was “Stable” each time.

As for `Cc1ncccc1-c1ncnc2c1cnn2CCN1CCCCC1`, the Ki in series [1] came out at 732 nM.

As for `c1ccc(-c2ncnc3c2cnn3CCN2CCCCC2)cc1`, the inhibitory constant (Ki) in series [1] turned out to be 100 nM. Moreover, the inhibition in the series filed under Cavia porcellus came out at 69%.

With `Cn1cncc1-c1ncnc2c1cnn2CCN1CCCCC1`, the Ki in series [1] is 715 nM.

In the case of `c1nc(-c2cn[nH]c2)c2cnn(CCN3CCCCC3)c2n1`, the Ki in series [1] worked out at 802 nM.

In the case of `Cc1ccccc1-c1ncnc2c1cnn2CCN1CCCCC1`, the inhibition constant Ki in series [1] came out at 74 nM. For the same compound, the Stability entry in series [2] and in series [3] was “Stable” each time. Also, in the series listed under Cavia porcellus, the inhibition is 83%.

In the case of `Cn1nc(C(F)(F)F)cc1-c1ncnc2c1cnn2CCN1CCCCC1`, the Ki in series [1] amounted to 137 nM.

As to `Cc1noc(C)c1-c1ncnc2c1cnn2CCN1CCCCC1`, the Ki in series [1] is 72 nM. In addition, the Stability entry in series [2] and in series [3] was “Stable” each time.

In the case of `Cc1cccc(-c2ncnc3c2cnn3CCN2CCCCC2)c1`, the Ki in series [1] worked out at 82 nM. Besides, the Stability entry in series [2] and in series [3] was “Stable” throughout. In addition, the inhibition in the series filed under Cavia porcellus was determined as 82%.

For the compound `c1cncc(-c2ncnc3c2cnn3CCN2CCCCC2)c1`, the Ki in series [1] was 926 nM.

`Cc1ccc(C)n1-c1ncnc2c1cnn2CCN1CCCCC1`: the Ki in series [1] is 740 nM.

Consider `COc1cc(F)ccc1-c1ncnc2c1cnn2CCN1CCCCC1`, for which, in series [1], the Ki is 39 nM. Also, the Stability entry in series [2] and in series [3] was “Stable” each time. Further, the inhibition in the series filed under Cavia porcellus came out at 87%.

Values taken from ChEMBL document CHEMBL4261508, “Pyrazolo[3,4-d]pyrimidines as sigma-1 receptor ligands for the treatment of pain. Part 2: Introduction of cyclic substituents in position 4” (Medchemcomm, 2017).
